ChEMBL document CHEMBL1955865, “Synthesis of novel spirooxindole derivatives by one pot multicomponent reaction and their antimicrobial activity” (2012)
In brackets after ≈: the same amount, converted by molar mass. Activity calls are given as the source filed them. No cut-off for these calls is given here.

What was measured:
[1] = Antifungal activity against Malassezia pachydermatis at 1000 ug/disc after 48 hrs by disc diffusion assay; type: functional
In short: (§1)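 Fungal disc diffusion with inoculum from SDA spores (filamentous) or SDB culture (yeast). Test cultures were swabbed on agar, and discs at 1000 µg/disc were left 30 min at room temperature, with a solvent negative control. Plates were incubated 48 h at 27 °C. Zone of inhibition was measured in mm, and the experiment was repeated twice.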

Candida albicans [2] = test: Antifungal activity against Candida albicans MTCC 227 at 1000 ug/disc after 48 hrs by disc diffusion assay; type: functional; conditions: for zone of inhibition at 1000 µg/disc: MTCC 227, 48 h, read-out: IZ; in short: as §1
Botrytis cinerea [3] = test: Antifungal activity against Botrytis cinerea at 1000 ug/disc after 48 hrs by disc diffusion assay; type: functional; conditions: for zone of inhibition at 1000 µg/disc: read-out: IZ; in short: as §1
Staphylococcus aureus [4] = test: Antibacterial activity against Staphylococcus aureus MTCC 96 at 1000 ug/disc after 24 hrs by disc diffusion assay; type: functional; conditions: for zone of inhibition at 1000 µg/disc: MTCC 96, 24 h, read-out: IZ
In short: (§2)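 Disc diffusion on Mueller Hinton agar. Cultures (about 10^4 CFU/ml) were swabbed on and dried 10 min. Discs loaded at 1000 µg/disc were left 30 min at room temperature for diffusion, with a solvent negative control. Plates were incubated 24 h at 37 °C. Inhibition zones were measured in mm, and the experiment was done twice.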

Staphylococcus aureus [5] = test: Antibacterial activity against methicillin-resistant Staphylococcus aureus at 1000 ug/disc after 24 hrs by disc diffusion assay; type: functional; conditions: for zone of inhibition at 1000 µg/disc: read-out: IZ
In short: (§3)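 Disc diffusion on Mueller Hinton agar. Bacteria were grown 24 h at 37 °C in MHB and diluted to about 10^4 CFU/ml, swabbed onto plates and dried 10 min. Discs were loaded at 1000 μg/disc and held 30 min at room temperature for diffusion. Solvent served as negative control. After 24 h at 37 °C, inhibition zones were read in mm; run twice.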

Micrococcus luteus [6] = test: Antibacterial activity against Micrococcus luteus at 1000 ug/disc after 24 hrs by disc diffusion assay; type: functional; conditions: read-out: IZ; in short: as §2
Klebsiella aerogenes [7] = test: Antibacterial activity against Enterobacter aerogenes MTCC 111 at 1000 ug/disc after 24 hrs by disc diffusion assay; type: functional; conditions: for zone of inhibition at 1000 µg/disc: MTCC 111, 24 h, read-out: IZ; in short: as §2
Proteus vulgaris [8] = test: Antibacterial activity against Proteus vulgaris MTCC 1771 at 1000 ug/disc after 24 hrs by disc diffusion assay; type: functional; conditions: for zone of inhibition at 1000 µg/disc: MTCC 1771, 24 h, read-out: IZ; in short: as §2
Klebsiella pneumoniae [9] = test: Antibacterial activity against Klebsiella pneumoniae MTCC 109 at 1000 ug/disc after 24 hrs by disc diffusion assay; type: functional; conditions: for zone of inhibition at 1000 µg/disc: MTCC 109, 24 h, read-out: IZ; in short: as §2
Salmonella typhimurium [10] = test: Antibacterial activity against Salmonella Typhimurium MTCC 1251 at 1000 ug/disc after 24 hrs by disc diffusion assay; type: functional, Salmonella enterica subsp. enterica serovar Typhimurium; conditions: Salmonella enterica, MTCC 1251, 24 h; read-out: IZ; in short: as §2
[11] = test system: Salmonella enterica subsp. enterica serovar Paratyphi B; test: Antibacterial activity against Salmonella paratyphi B at 1000 ug/disc after 24 hrs by disc diffusion assay; type: functional; conditions: for zone of inhibition at 1000 µg/disc: read-out: IZ; in short: as §3
Staphylococcus aureus [12] = test: Antibacterial activity against Staphylococcus aureus MTCC 96 after 24 hrs by twofold serial dilution method; type: functional; conditions: MTCC 96, 24 h
In short: (§4)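 Bacteria grown in Mueller Hinton broth for 24 h at 37 °C and diluted to about 10^4 CFU/ml. Compound in 2% DMSO was serially diluted two-fold (1000 to 15.62 µg/ml) in medium in 96-well plates and inoculated. Plates were incubated 24 h at 37 °C. 5 µl of broth was spotted onto MHA, and MIC was taken as the lowest concentration with no visible growth on agar.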

Staphylococcus aureus [13] = test: Antibacterial activity against methicillin-resistant Staphylococcus aureus after 24 hrs by twofold serial dilution method; type: functional
In short: (§5)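 Broth microdilution in MHB following the standard bacterial reference method. Compound was dissolved in DMSO (2%) and serially diluted two-fold from 1000 to 15.62 µg/ml in 96-well plates, with an inoculum of about 10^4 CFU/ml. Streptomycin and ciprofloxacin were positive controls. After 24 h at 37 °C, 5 µl of broth was subcultured on MHA. MIC was the lowest concentration without visible growth on agar.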

Micrococcus luteus [14] = test: Antibacterial activity against Micrococcus luteus after 24 hrs by twofold serial dilution method; type: functional; in short: as §4
Klebsiella aerogenes [15] = test: Antibacterial activity against Enterobacter aerogenes MTCC 111 after 24 hrs by twofold serial dilution method; type: functional; conditions: MTCC 111, 24 h; in short: as §4
Proteus vulgaris [16] = test: Antibacterial activity against Proteus vulgaris MTCC 1771 after 24 hrs by twofold serial dilution method; type: functional; conditions: MTCC 1771, 24 h; in short: as §4
Klebsiella pneumoniae [17] = test: Antibacterial activity against Klebsiella pneumoniae MTCC 109 after 24 hrs by twofold serial dilution method; type: functional; conditions: MTCC 109, 24 h; in short: as §4
Salmonella typhimurium [18] = test: Antibacterial activity against Salmonella Typhimurium MTCC 1251 after 24 hrs by two-fold serial dilution method; type: functional, Salmonella enterica subsp. enterica serovar Typhimurium; conditions: Salmonella enterica, MTCC 1251, 24 h; in short: as §4
[19] = test system: Salmonella enterica subsp. enterica serovar Paratyphi B; test: Antibacterial activity against Salmonella paratyphi B after 24 hrs by twofold serial dilution method; type: functional; in short: as §5
[20] = Antifungal activity against Malassezia pachydermatis after 48 to 72 hrs by twofold serial dilution method; type: functional
In short: (§6)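 Broth two-fold serial dilution, 1000 to 15.62 µg/ml, with compound dissolved in 2% DMSO, in 96-well plates. Filamentous fungal spores came from 10-day SDA slants at 28 °C, and yeast from SDB grown 48 h at 28 °C. Incubation was 48-72 h at 28 °C. MIC was the lowest concentration with no visible fungal growth.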

Candida albicans [21] = test: Antifungal activity against Candida albicans MTCC 227 after 48 to 72 hrs by twofold serial dilution method; type: functional; in short: as §6
Botrytis cinerea [22] = test: Antifungal activity against Botrytis cinerea after 48 to 72 hrs by twofold serial dilution method; type: functional; in short: as §6

SMILES | inhibition zone (IZ) [1] | zone of inhibition at 1000 µg/disc (Candida albicans [2]) | zone of inhibition at 1000 µg/disc (Botrytis cinerea [3]) | zone of inhibition at 1000 µg/disc (Micrococcus luteus [6]) | zone of inhibition at 1000 µg/disc (Proteus vulgaris [8]) | zone of inhibition at 1000 µg/disc (Salmonella typhimurium [10]) | zone of inhibition at 1000 µg/disc [11] | zone of inhibition at 1000 µg/disc (Staphylococcus aureus [4]) | zone of inhibition at 1000 µg/disc (Staphylococcus aureus [5]) | zone of inhibition at 1000 µg/disc (Klebsiella aerogenes [7]) | zone of inhibition at 1000 µg/disc (Klebsiella pneumoniae [9]) | also measured
C#CCN1C(=O)C2(C3=C(C(=O)c4ccccc4C3=O)C3CCCN32)c2ccccc21 (stereo not given) | inactive | 8 mm | 9 mm | 9 mm | 8 mm | 9 mm | 8 mm | – | – | – | – | inhibition zone (IZ) (Staphylococcus aureus [4]): inactive; inhibition zone (IZ) (Staphylococcus aureus [5]): inactive; inhibition zone (IZ) (Klebsiella aerogenes [7]): inactive; inhibition zone (IZ) (Klebsiella pneumoniae [9]): inactive
CCCCCCN1C(=O)C2(C3=C(CN2C)C(=O)c2ccccc2C3=O)c2ccccc21 (stereo not given) | 12 mm | 14 mm | 10 mm | 10 mm | 10 mm | 16 mm | 8 mm | 12 mm | 10 mm | 13 mm | 10 mm | MIC (Staphylococcus aureus [12]): 250 µg/mL (≈ 603 µM); MIC (Staphylococcus aureus [13]): 500 µg/mL (≈ 1210 µM); MIC (Micrococcus luteus [14]): 250 µg/mL (≈ 603 µM); MIC (Klebsiella aerogenes [15]): 250 µg/mL (≈ 603 µM); MIC (Proteus vulgaris [16]): 500 µg/mL (≈ 1210 µM); MIC (Klebsiella pneumoniae [17]): 500 µg/mL (≈ 1210 µM); MIC (Salmonella typhimurium [18]): 62.5 µg/mL (≈ 151 µM); MIC [19]: 500 µg/mL (≈ 1210 µM); MIC [20]: 250 µg/mL (≈ 603 µM); MIC (Candida albicans [21]): 125 µg/mL (≈ 302 µM); MIC (Botrytis cinerea [22]): 500 µg/mL (≈ 1210 µM)
CN1CC2=C(C(=O)c3ccccc3C2=O)C12C(=O)N(Cc1ccccc1)c1ccccc12 (stereo not given) | 9 mm | 8 mm | 10 mm | 9 mm | 8 mm | 9 mm | 8 mm | 9 mm | 8 mm | 8 mm | 10 mm | –
C=CCN1C(=O)C2(C3=C(C(=O)c4ccccc4C3=O)C3CCCN32)c2ccccc21 (stereo not given) | inactive | – | – | 9 mm | – | 9 mm | – | 8 mm | – | – | – | inhibition zone (IZ) (Candida albicans [2]): inactive; inhibition zone (IZ) (Botrytis cinerea [3]): inactive; inhibition zone (IZ) (Staphylococcus aureus [5]): inactive; inhibition zone (IZ) (Klebsiella aerogenes [7]): inactive; inhibition zone (IZ) (Proteus vulgaris [8]): inactive; inhibition zone (IZ) (Klebsiella pneumoniae [9]): inactive; inhibition zone (IZ) [11]: inactive
Cc1ccc2c(c1)C1(C(=O)N2)C2=C(C(=O)c3ccccc3C2=O)C2CCCN21 (stereo not given) | 9 mm | – | 9 mm | 11 mm | 9 mm | 11 mm | 8 mm | 10 mm | 8 mm | 9 mm | 10 mm | inhibition zone (IZ) (Candida albicans [2]): inactive
O=C(O)c1cn(C2CC2)c2cc(N3CCNCC3)c(F)cc2c1=O [CIPROFLOXACIN] | – | – | – | – | – | – | – | – | – | – | – | MIC (Staphylococcus aureus [12]): < 0.78 µg/mL; MIC (Staphylococcus aureus [13]): > 100 µg/mL; MIC (Micrococcus luteus [14]): > 100 µg/mL; MIC (Klebsiella aerogenes [15]): < 0.78 µg/mL; MIC (Proteus vulgaris [16]): < 0.78 µg/mL; MIC (Klebsiella pneumoniae [17]): < 0.78 µg/mL; MIC (Salmonella typhimurium [18]): > 100 µg/mL; MIC [19]: 6.25 µg/mL (≈ 18.9 µM)
CC(=O)N1CCN(c2ccc(OCC3COC(Cn4ccnc4)(c4ccc(Cl)cc4Cl)O3)cc2)CC1 (stereo not given) [KETOCONAZOLE] | 28 mm | 22 mm | – | – | – | – | – | – | – | – | – | inhibition zone (IZ) (Botrytis cinerea [3]): inactive; MIC [20]: 15 µg/mL (≈ 28.2 µM); MIC (Candida albicans [21]): 25 µg/mL (≈ 47 µM); MIC (Botrytis cinerea [22]): 25 µg/mL (≈ 47 µM)
